Bioassay records deposited in PubChem BioAssay by Broad Institute.
Cneo AK release: Cryptococcus neoformans cell lysis inducers, primary screen, AK release luminescence, single concentration; C. neoformans lysis, adenylate kinase release luminescence, 4 h; normalised: neutral wells 0, clomiphene wells 100; lysis activity, % at 15 µM; hit rate 0.2% among 360,000;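 active means mean lysis activity across replicates of at least 80%, whatever share of replicates individually reach that level; inactive means mean lysis activity below 80%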
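Assay system: C. neoformans cells. Amount: yeast cell density of 5 × 10^6 cells/mL. Technique: AK luminescence. Buffer or medium: YPD. Times: static 4 h at 37 °C with compound, 1 h detection. Dosing: single-point compound dose. Read-out: lysis from increased AK signal.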
PGC1a acetyl inh: inhibitors of PGC1a acetylation signal, primary screen, cell-based, U2OS, AlphaScreen, inhibitor mode | AlphaScreen anti-acetyl-lysine; with virally co-expressed GCN5 acetyltransferase | inhibition, % at 15.6 µM | hit rate 0.17% among 350,000 | AID 651687, 2012;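 active means every replicate shows inhibition of at least 40%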;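 further: 0% = neutral control wells and 100% = positive control wells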
Vif inh: HIV Vif self-association inhibitors, primary screen, imaging, HEK293T, single point; HEK293T cells, Vif self-association by quenched fluorescence, 24 h; inhibition, % at 7.49 µM; hit rate 0.35% among 340,000; AID 602346, 2012; in the data active means inhibition above about 50%, passing the limit was not always enough
FGF22 binding: binders of human FGF22 protein, primary screen, FGF22 synaptogenesis inhibitor project, biophysical, thermal shift, single point | Fibroblast growth factor 22 (Homo sapiens), Q9HCT0 | recombinant FGF22 thermal shift, SYPRO orange fluorescence; percent of sucrose octasulfate shift, DMSO zero | activity (Tm shift, normalised), % at 9.99 µM | hit rate 1.5% among 340,000;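 active means mean Tm shift, scaled 0 neutral to 100 positive control, at about 1.3% or above, every replicate too, limit read from the data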
Target sequence (Q9HCT0 whole entry, looked up): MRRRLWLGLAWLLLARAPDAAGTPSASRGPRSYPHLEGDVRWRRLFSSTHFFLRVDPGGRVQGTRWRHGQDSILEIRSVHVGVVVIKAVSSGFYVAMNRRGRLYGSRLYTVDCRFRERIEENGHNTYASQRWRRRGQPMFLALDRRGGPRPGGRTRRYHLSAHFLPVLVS
Ecoli rRNA inh: reduced GFP signal of wild-type E. coli, primary screen, bacterial rRNA inhibitor project, GFP/RFP fluorescence, OD600, single point; E. coli WT GFP vs humanized-ribosome RFP mutants, 24 h; stronger effect = lower value; DMSO median 0, no signal -100; AID 720706, 2013; hit rate 1.6% among 350,000; GFP signal change (wild-type ribosome), % (concentration not given with the values);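 active means significant combined selectivity score with lowered wild-type GFP, culture density cut under 30%, mutant RFP and density less affected; inactive means any of these conditions unmet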
PglD DTNB: C. jejuni PglD acetyltransferase inhibitors, primary screen, biochemical, DTNB colorimetric, single point; purified PglD enzyme, DTNB colorimetric CoA detection; inhibition, % at 12.5 µM; AID 602405, 2012; hit rate 0.098% among 360,000; UDP-N-acetylbacillosamine N-acetyltransferase PglD (Campylobacter jejuni); in the data active means inhibition above about 16%, passing the limit was not always enough
* hit, by the source's call; / = no result shown; ! = not confirmed by another sample. Rows were chosen to be rich in hits. Some 2.9% of all compounds tested hit in one or more screens of this group.

SMILES	Cneo AK release	PGC1a acetyl inh	Vif inh	FGF22 binding	Ecoli rRNA inh	PglD DTNB
CN1/C(=C\C=C(C#N)C#N)C(C)(C)c2ccccc21	0	-12	119*	0	87	-3
C[C@@H]1CN([C@@H](C)CO)C(=O)CCCn2nncc2CO[C@H]1CN(C)S(=O)(=O)c1ccc(Cl)cc1	2	97*!	0	0	2	-4
COc1ccccc1C(=O)Nc1ccc2c(c1)OC[C@@H](C)N(CC1CC1)C[C@@H](C)[C@H](OC)CN(C)C2=O	/	-7	/	/	-4	/
Nc1c2c(nc3ccc(Br)cc13)N(c1ccccc1)CC2	0	13	/	/	/	0
COc1cc(/C=C2\SC(=S)N(CC(=O)NC(C)(C)C)C2=O)cc(OC)c1OC	/	-7	4	43*	-1	/
COCCn1c(SC(C)C(=O)Nc2ncc(Cl)cc2Cl)nc2ccccc21 (stereo not given)	/	44*	0	/	/	/
COc1ccc(Oc2ccc(/C=N/NC(=O)c3cccnc3)cc2[N+](=O)[O-])cc1	/	/	-6	43*	-15	/
Cc1ccc(CN2C(=O)CCC2(C)c2nnnn2-c2c(C)cccc2C)cc1 (stereo not given)	/	/	/	0	-33	/
Cc1onc(-c2c(Cl)cccc2Cl)c1C(=O)Nc1ccc2c(c1)OCO2	1	9	-11	0	-22*	-7
Nc1nc(-c2ccccc2)c(N=Nc2ccc(Cl)cc2)s1	/	/	-8	0	-42*	/
O=C(CN1CCCC1)Nc1ccc(F)cc1	/	-9	6	43*	14	/
O=C(Nc1ccc(F)cc1)N[C@H]1CC[C@H](CCn2cc(-c3ccccc3F)nn2)O[C@@H]1CO	-2	7	/	1	0	0
COc1ccc(CS(=O)(=O)/C(Cl)=C(/Cl)C(=O)Nc2ccc(OC)nc2)cc1	-6	34	/	/	/	7
CC(=O)Nc1ccc2c(c1)C(=O)N(C)[C@@H]1CC[C@H](CC(=O)NC3CCCCC3)O[C@@H]1CO2	-5	3	/	0	-1	2
COc1ccc(C#Cc2cnc3c(c2)C(=O)N([C@@H](C)CO)C[C@@H](C)[C@@H](CN(C)C(C)=O)O3)cc1	/	12	/	0	-3	/
Cc1ccc(S(=O)(=O)Nc2ccc3c(c2)C(=O)N([C@@H](C)CO)C[C@@H](C)[C@H](CN(C)C(=O)c2ccncc2)OCCCC[C@@H](C)O3)cc1	4	-12	/	0	-4	-3
COc1cc(/C=C2\SC(c3ccc(C)cc3)=NC2=O)cc(OC)c1O	/	5	1	0	3	/
Cc1cc(=O)[nH]c(N/N=C/CCc2ccccc2)n1	/	/	2	0	-27*	/
COc1ccc(/C=C/C(=O)Nc2cccc(F)c2)cc1S(=O)(=O)N1CCOCC1	-8	3	-9	0	-27*	7
Cc1cc2oc(C(=O)N3CCN(CCc4ccccn4)CC3)c(C)c2cc1C	2	/	-21	0	-28*	4
COc1ccccc1NC(=O)Nc1nc(CC(=O)Nc2ccc(OC)c(OC)c2)cs1	-1	/	/	1	-2	3
CCOCc1nnc(NC(=O)c2cc(C(=O)OC)cc([N+](=O)[O-])c2)s1	/	3	1	43*	9	/
CCC(=O)Nc1cccc(NC(=S)NC(=O)c2cccc(C)c2)c1	/	/	-11	0	-17*	/
CN1C(=O)N[C@@H]2c3ccccc3O[C@@]1(C)[C@@H]2COC(=O)c1ccccc1	96*	-1	/	0	/	1
COC(=O)c1ccc2nc(-c3ccc(C)cc3)c(Cc3ccc(C)cc3)n2c1	/	/	/	0	-2	/
